{
  "source": "ChEMBL document CHEMBL5357069",
  "about": "“Development of a GC-376 Based Peptidomimetic PROTAC as a Degrader of 3-Chymotrypsin-like Protease of SARS-CoV-2” (ACS Med Chem Lett, 2024)",
  "key": {"[1]": {"target": "Replicase polyprotein 1ab (Severe acute respiratory syndrome coronavirus 2) (UniProt P0DTD1)", "experiment": "Binding affinity to monomeric form of SARS-CoV-2 3CLPro assessed as change in chemical shift by NMR spectroscopy"}, "[2]": {"target": "Replicase polyprotein 1ab (Severe acute respiratory syndrome coronavirus 2) (UniProt P0DTD1)", "experiment": "Binding affinity to dimeric form of SARS-CoV-2 3CLPro assessed as change in chemical shift by NMR spectroscopy", "summary_of_the_method": "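Solution NMR titration of dimeric 3CLPro with the ligand up to a 1:1 protein:ligand molar ratio, following loss of free-protein signals and appearance of adduct signals.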"}, "[3]": {"target": "Replicase polyprotein 1ab (Severe acute respiratory syndrome coronavirus 2) (UniProt P0DTD1)", "experiment": "Binding affinity to SARS-CoV-2 3CLPro assessed as covalent complex formation by MALDI TOF mass spectrometry"}, "HeLa": {"tested_on": "HeLa", "experiment": "Cytotoxicity against human HeLa cells assessed as cell viability upto 80 uM incubated for 72 hrs by MTT assay", "format": "toxicity, cell-based", "summary_of_the_method": "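HeLa cells exposed to compound for 72 h at a series of concentrations; viability read by MTT assay.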"}, "[4]": {"target": "Replicase polyprotein 1ab (Severe acute respiratory syndrome coronavirus 2, UniProt P0DTD1)", "experiment": "Inhibition of N-terminal 6xHis-tagged SARS-CoV-2 3CLPro expressed in Escherichia coli BL21(DE3) using Hi-lyte Fluor-488-ESATLQSGLRKAK-(QXL-520)-NH2 as substrate preincubated for 10 mins followed by substrate addition measured for 30 mins by fluorometric assay"}, "[5]": {"target": "T1, Protein cereblon/Replicase polyprotein 1ab (Severe acute respiratory syndrome coronavirus 2) (UniProt Q96SW2+P0DTD1)", "experiment": "PROTAC activity at CRBN/C-terminal HA epitope-tagged SARS-CoV-2 3CLPro transfected in human HeLa cells assessed as degradation of 3CLPro at 80 uM incubated upto 48 hrs by immunoblot analysis", "format": "cell-based", "summary_of_the_method": "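Time course in HeLa cells stably expressing C-terminally HA-tagged 3CLPro (lentiviral transduction, puromycin selection), treated at 80 μM; whole-cell extracts immunoblotted, 3CLPro band normalized to actin.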"}, "[6]": {"target": "Replicase polyprotein 1ab (Severe acute respiratory syndrome coronavirus 2) (UniProt P0DTD1)", "experiment": "Reversible binding affinity to SARS-CoV-2 3CLPro using fluorogenic substrate assessed as covalent complex formation preincubated for 30 mins followed by substrate addition by MALDI TOF mass spectrometry", "summary_of_the_method": "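Reversibility by dilution: enzyme incubated 30 min with or without large compound excess, then diluted 100-fold into buffer with fluorogenic substrate; initial velocities from progress curves compared against compound-free enzyme.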"}, "[7]": {"target": "T1, Protein cereblon/Replicase polyprotein 1ab (Severe acute respiratory syndrome coronavirus 2)", "experiment": "PROTAC activity at CRBN/C-terminal HA epitope-tagged SARS-CoV-2 3CLPro transfected in human HeLa cells assessed as degradation of 3CLPro upto 80 uM by immunoblot analysis", "format": "cell-based", "summary_of_the_method": "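HeLa cells stably expressing C-terminally HA-tagged 3CLPro (lentiviral, puromycin-selected) treated 24 h at a range of concentrations; lysates immunoblotted, 3CLPro normalized to actin.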"}, "[8]": {"target": "Replicase polyprotein 1ab (Severe acute respiratory syndrome coronavirus 2) (UniProt P0DTD1)", "experiment": "Inhibition of N-terminal 6xHis-tagged SARS-CoV-2 3CLPro expressed in Escherichia coli BL21(DE3) using Hi-lyte Fluor-488-ESATLQSGLRKAK-(QXL-520)-NH2 as substrate at 10 uM preincubated for 10 mins followed by substrate addition measured for 30 mins by fluorometric assay relative to control", "settings": "time 40.0 min"}, "[9]": {"target": "Replicase polyprotein 1ab (Severe acute respiratory syndrome coronavirus 2) (UniProt P0DTD1)", "experiment": "Inhibition of N-terminal 6xHis-tagged SARS-CoV-2 3CLPro expressed in Escherichia coli BL21(DE3) using Hi-lyte Fluor-488-ESATLQSGLRKAK-(QXL-520)-NH2 as substrate at 100 uM preincubated for 10 mins followed by substrate addition measured for 30 mins by fluorometric assay relative to control", "settings": "time 40.0 min"}},
  "note": "Calls of active or inactive are those of the source. The calls are words filed in the database; no cut-off is given here.",
  "data": [
    {"compound": "CC(C)C[C@H](NC(=O)OCc1ccccc1)C(=O)N[C@H](/C=C/C(=O)N1CCN(CC2CCN(c3cc4c(cc3F)C(=O)N(C3CCC(=O)NC3=O)C4=O)CC2)CC1)C[C@@H]1CCNC1=O", "note": "(stereo partly drawn)", "values": [
      {"measurement": "Activity", "setting": "[1]", "value": "inactive"},
      {"measurement": "Activity", "setting": "[2]", "value": "Active"},
      {"measurement": "Activity", "setting": "[3]", "value": "Active"},
      {"measurement": "Activity", "setting": "HeLa", "value": "Non-Toxic"},
      {"measurement": "IC50", "setting": "[4]", "value": 21.2, "unit": "µM"},
      {"measurement": "Activity", "setting": "[5]", "value": "Active"},
      {"measurement": "Activity", "setting": "[6]", "value": "Active"},
      {"measurement": "Activity", "setting": "[7]", "value": "Active"}
    ]},
    {"compound": "COC(=O)/C=C/[C@H](C[C@@H]1CCNC1=O)NC(=O)[C@H](Cc1ccccc1)NC(=O)[C@@H](NC(=O)CCC(=O)N1CCN(C(=O)C2CCN(c3cccc4c3C(=O)N(C3CCC(=O)NC3=O)C4=O)CC2)CC1)C(C)C", "note": "(stereo partly drawn)", "values": [
      {"measurement": "IC50", "setting": "[4]", "value": "> 100", "unit": "µM"},
      {"measurement": "inhibition", "setting": "[8]", "value": 0, "unit": "%"},
      {"measurement": "inhibition", "setting": "[9]", "value": 64, "unit": "%"}
    ]},
    {"compound": "COC(=O)/C=C/[C@H](C[C@@H]1CCNC1=O)NC(=O)[C@H](CC(C)C)NC(=O)OCc1ccccc1", "values": [
      {"measurement": "Activity", "setting": "[3]", "value": "Active"},
      {"measurement": "IC50", "setting": "[4]", "value": 1.35, "unit": "µM"}
    ]}
  ]
}
